Screening data as filed in PubChem BioAssay.
A selection: hits, their analogues and other compounds. The true share with any hit is near 2.1%.
TLR9-MyD88 inh – inhibitors of TLR9-MyD88 association in cells, primary screen, cell-based, CHO, BLA complementation, fluorescence | hit rate 0.21% among 340,000 | CCF4 FRET ratio | inhibition, % at 4.98 µM;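 active means inhibition above the mean over all tested compounds plus 3 SD, cut at about 21% in these data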;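 further: 0% = DMSO only wells and 100% = clavulanate BLA inhibitor control wells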
MC4R ag barr – MC4R agonists recruiting beta-arrestin, primary screen, cell-based, luminescence, agonist arm of biased-ligand search; Melanocortin receptor 4 (Homo sapiens), P32245; U2OS MC4R beta-arrestin complementation; percent of melanotan II response, DMSO zero; activation, % at 8.9 µM; hit rate 0.98% among 360,000; AID 540308, 2011;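 active means activation above a per-plate cutoff, the mean activation of sample wells on that plate plus 3 SD, cut at about 8% in these data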
Target sequence (P32245 whole entry, looked up): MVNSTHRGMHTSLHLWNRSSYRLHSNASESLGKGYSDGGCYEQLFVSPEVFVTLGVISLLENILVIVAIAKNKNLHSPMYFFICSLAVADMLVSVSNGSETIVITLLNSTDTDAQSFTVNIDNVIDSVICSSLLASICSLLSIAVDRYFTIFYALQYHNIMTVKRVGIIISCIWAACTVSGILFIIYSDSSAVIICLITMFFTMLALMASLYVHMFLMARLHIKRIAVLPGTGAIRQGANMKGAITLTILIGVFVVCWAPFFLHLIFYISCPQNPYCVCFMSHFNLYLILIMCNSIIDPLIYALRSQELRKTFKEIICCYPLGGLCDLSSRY
beta cell repl – inducers of MIN6 beta-cell proliferation, primary screen, ATP luminescence, uHTS; MIN6 cells proliferation, ATPlite luminescence, 48 h; cells starved in 0.2% serum; 100% = growth in 10% serum; proliferation, % at 10 µM; hit rate 0.29% among 330,000; AID 2380, 2010;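 active means compounds whose signal lies at least 3.5 SD above the mean of all wells on their plate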;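 further: 0% = DMSO-treated cells in low-serum medium and 100% = 10% serum control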
MC4R antagonist – MC4R antagonists of cAMP signaling, primary screen, cell-based, TR-FRET, antagonist arm of biased-ligand search; inhibition, % at 6.5 µM; Melanocortin receptor 4 (Homo sapiens), P32245; MC4R-expressing cells, MTII-stimulated cAMP, LANCE TR-FRET; hit rate 0.48% among 360,000;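 active means inhibition above its plate's cutoff, the mean of tested wells on that plate plus 3 SD, cut at about 29% in these data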;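 further: 0% = Melanotan II alone and 100% = Melanotan II plus saturating MCL0020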
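System: U2OS cells stably expressing human melanocortin 4 receptor (MC4R). Reagent: Melanotan II challenge after compound preincubation. Doses: 6.5 µM. Times: 30-min compound, 1-h challenge, 1-h detection, room temperature. Measured by: TR-FRET with Eu-cAMP and labeled anti-cAMP, 671 nm. Replicates: singlicate.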
NOD2-RIPK2 inh – NOD2-RIPK2 binding disruptors in cells, primary screen, fluorescence, CHO cells, BLA complementation; CCF4 ratio; Receptor-interacting serine/threonine-protein kinase 2 (Homo sapiens), O43353; hit rate 0.38% among 360,000; inhibition, % at 4.98 µM; in the data active means inhibition above about 21%;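 further: 0% = vehicle only and 100% = reference blocker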
TLR4-MyD88 BLA – inhibitors of TLR4-MyD88 association in cells, primary screen, cell-based, HeLa CL3-4, BLA complementation, FRET ratio | HeLa CL3-4 TLR4/MyD88 BLA complementation | inhibition, % at 8.4 µM | hit rate 0.18% among 200,000 | AID 861, 2007; in the data active means inhibition above about 25%;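 further: 0% = vehicle and 100% = reference inhibitor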
Active calls of the source: *.

`COc1ccc(C(=O)OCC(=O)Nc2ccc(Cl)cn2)cc1` gave TLR9-MyD88 inh -2, MC4R ag barr 8.8*, beta cell repl 1, MC4R antagonist 3, NOD2-RIPK2 inh -10 and TLR4-MyD88 BLA -3.
COc1ccc(N(CC(=O)NCCc2ccccc2)C(=O)c2csnn2)cc1 was read as TLR9-MyD88 inh -2, MC4R ag barr -1, beta cell repl -1, MC4R antagonist 2 and NOD2-RIPK2 inh -19.
Screening c1ccc(CNc2nc(NCc3ccccc3)c3ccccc3n2)cc1 returned TLR9-MyD88 inh -10, MC4R ag barr 8.6*, beta cell repl -3, MC4R antagonist 4 and NOD2-RIPK2 inh 1.
Screening N#Cc1nc(-c2ccc(Cl)cc2)oc1NCc1cccc2c1OCO2 returned TLR9-MyD88 inh 0, MC4R ag barr 8.5*, beta cell repl -4, MC4R antagonist 2, NOD2-RIPK2 inh 3 and TLR4-MyD88 BLA 2.
`COc1cc(/C=C2/C(=N)N3C=CSC3=NC2=O)ccc1OCCCOc1c(C)cccc1C` gave TLR9-MyD88 inh -4, MC4R ag barr 8.4*, beta cell repl -4, MC4R antagonist 2, NOD2-RIPK2 inh -7 and TLR4-MyD88 BLA 3.
Oc1ccccc1/C=N/n1c2ccccc2c2ccccc21 was read as TLR9-MyD88 inh -13, MC4R ag barr 9.2*, beta cell repl 0, MC4R antagonist -4, NOD2-RIPK2 inh -14 and TLR4-MyD88 BLA 18.
C/C=C/CSc1nc2c(c(=O)[nH]c(=O)n2C)n1Cc1ccc(C)cc1 was read as TLR9-MyD88 inh 2, MC4R ag barr 8.9*, beta cell repl -1, MC4R antagonist -24, NOD2-RIPK2 inh 1 and TLR4-MyD88 BLA -10.
Screening CC(=O)Nc1ccc(NC(=O)CS(=O)(=O)c2cn(CC(=O)N3CCC(C)CC3)c3ccccc23)cc1 returned TLR9-MyD88 inh -4, MC4R ag barr -2, beta cell repl -1, MC4R antagonist 6 and NOD2-RIPK2 inh -8.
`CCOc1ccc(S(=O)(=O)Nc2ccc(F)cc2)c(C)c1C` gave TLR9-MyD88 inh -2, MC4R ag barr 8.8*, beta cell repl -4, MC4R antagonist 4, NOD2-RIPK2 inh 7 and TLR4-MyD88 BLA -10.
Screening CN(C)/C=C/C(=O)c1ccc(Cl)c([N+](=O)[O-])c1 returned TLR9-MyD88 inh -13, MC4R ag barr 3, beta cell repl -3, MC4R antagonist 23, NOD2-RIPK2 inh 0 and TLR4-MyD88 BLA -1.
Screening O=C(O)COc1ccc(/C=C/C(=O)c2ccc(C3CCCCC3)cc2)cc1 returned TLR9-MyD88 inh -4, MC4R ag barr 8.8*, beta cell repl -7, MC4R antagonist -9 and NOD2-RIPK2 inh -4.
`FC(F)(F)c1cccc(NC(=S)N2CCN(c3cccc(C(F)(F)F)c3)CC2)c1` gave TLR9-MyD88 inh -10, MC4R ag barr 9.2*, beta cell repl -3, MC4R antagonist 2, NOD2-RIPK2 inh 13 and TLR4-MyD88 BLA 9.
Screening COc1cccc(N(CC(=O)NC2CCCC2)C(=O)CCC(=O)Nc2cc(C)on2)c1 returned TLR9-MyD88 inh -4, MC4R ag barr -1, beta cell repl -1, MC4R antagonist 0 and NOD2-RIPK2 inh -7.
CCOC(=O)/C(=N\Nc1ccccc1[N+](=O)[O-])c1csc(N)n1 was read as TLR9-MyD88 inh 5, MC4R ag barr 1, beta cell repl -1, MC4R antagonist -6, NOD2-RIPK2 inh -5 and TLR4-MyD88 BLA -4.
Cc1ccc(NC(=O)C(=O)NC(C)C2COc3ccccc3O2)cc1 (centres undefined) was read as TLR9-MyD88 inh 7, MC4R ag barr 11*, beta cell repl -3, MC4R antagonist -3, NOD2-RIPK2 inh -12 and TLR4-MyD88 BLA -14.
O=C(COc1ccccc1)NCC1COc2ccccc2O1 (centres undefined) was read as TLR9-MyD88 inh -2, MC4R ag barr -1, beta cell repl 0, MC4R antagonist 0 and NOD2-RIPK2 inh -10.
`COc1cc2c(c(NC(C)=O)c1)N(C(C)=O)CCC2` gave TLR9-MyD88 inh -4, MC4R ag barr 0, MC4R antagonist 4 and NOD2-RIPK2 inh -1.
`CCc1ccc(OCC(=O)NC(NC(=S)Nc2ccccc2C)C(Cl)(Cl)Cl)cc1` (centres undefined) gave TLR9-MyD88 inh 6, MC4R ag barr 0, beta cell repl 0, MC4R antagonist 11, NOD2-RIPK2 inh -3 and TLR4-MyD88 BLA 0.
Screening CCN(CC)S(=O)(=O)c1cccc(NC(=O)CN2C(=O)NC3(CCOc4ccccc43)C2=O)c1 (centres undefined) returned TLR9-MyD88 inh -5, MC4R ag barr 0, beta cell repl -4, MC4R antagonist 18 and NOD2-RIPK2 inh 2.
`CCN(CC)C(=O)[C@H]1CC(CC(=O)NCc2ccc(OC)c(OC)c2)C(=O)N2CCc3c([nH]c4ccc(OC)cc34)[C@]12C` (some centres undefined) gave TLR9-MyD88 inh -4, MC4R ag barr -1, MC4R antagonist -3 and NOD2-RIPK2 inh 2.
CC(=O)c1cccc(-c2cnc3c(NC=O)cc(-c4ccc(C(=O)N5CCOCC5)cc4)cn23)c1 was read as MC4R ag barr 6, MC4R antagonist -8 and NOD2-RIPK2 inh -12.
Screening Cc1cccc(OCC(=O)Nc2nc3ccc([N+](=O)[O-])cc3s2)c1 returned TLR9-MyD88 inh -10, MC4R ag barr 1, beta cell repl -4, MC4R antagonist 7, NOD2-RIPK2 inh -8 and TLR4-MyD88 BLA -14.
For CC(=O)Oc1ccc(-n2c(=O)c3ccccc3c3ccccc3c2=O)cc1 the results were TLR9-MyD88 inh -4, MC4R ag barr -2, beta cell repl -1, MC4R antagonist -5, NOD2-RIPK2 inh -20 and TLR4-MyD88 BLA 9.
COc1cc(/C=C(/C#N)c2nc3ccccc3[nH]2)ccc1Oc1ncccc1[N+](=O)[O-] was read as TLR9-MyD88 inh -2, MC4R ag barr 14*, beta cell repl -3, MC4R antagonist 8, NOD2-RIPK2 inh 2 and TLR4-MyD88 BLA 5.
`Cc1ccc(NC(=O)c2ccc(Cl)cc2[N+](=O)[O-])nc1` gave TLR9-MyD88 inh -1, MC4R ag barr -3, beta cell repl -3, MC4R antagonist -17, NOD2-RIPK2 inh -2 and TLR4-MyD88 BLA 2.
